Measurements reported in ChEMBL document CHEMBL1142148, “Antibiotic susceptibility profile of bifidobacteria as affected by oxgall, acid, and hydrogen peroxide stress” (2007).
≈ marks a conversion by molar mass, not a printed value.

Key:
Bifidobacterium bifidum [1] = assay: Antimicrobial activity against 90 mins oxgall-stressed Bifidobacterium bifidum R0071 after 18 hrs; type: functional
In short: (§1)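 Cells pelleted from mid-log MRS culture and resuspended in MRS (initial pH 6.5) with 0.3% (wt/vol) oxgall for 90 min anaerobically at 37°C. They were then regrown in MRS pH 6.5 for 24 h (footnote: 18 h) anaerobically and tested for MIC by the same broth microdilution assay. Median of four repetitions.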

[2] = system: Bifidobacterium thermophilum; assay: Antimicrobial activity against 90 mins oxgall-stressed Bifidobacterium thermophilum ATCC 25866 after 18 hrs; type: functional; in short: as §1
Bifidobacterium bifidum [3] = assay: Antimicrobial activity against Bifidobacterium bifidum R0071; type: functional
In short: (§2)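 Broth microdilution in MRS plus 0.05% L-cysteine-HCl. Mid-log culture adjusted to OD650 0.1, giving about 2.5 × 10^4 to 5.0 × 10^4 CFU/well, then added to twofold serial dilutions of agent. Plates incubated anaerobically at 37°C for 18 h and read at OD650. MIC is the lowest concentration matching the uninoculated blank OD, taken as the median of four repeats.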

Bifidobacterium bifidum [4] = assay: Antimicrobial activity against Bifidobacterium bifidum BB12; type: functional; in short: as §2
[5] = Antimicrobial activity against 90 mins oxgall-stressed Bifidobacterium infantis ATCC 15697 after 18 hrs; type: functional, Bifidobacterium longum subsp. infantis; conditions: Bifidobacterium longum; in short: as §1
Bifidobacterium longum [6] = assay: Antimicrobial activity against 90 mins hydrogen peroxide-stressed Bifidobacterium longum P/N 601377 after 18 hrs; type: functional
In short: (§3)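 Stress applied for 90 min at 37°C under anaerobic conditions, using MRS (initial pH 6.5) containing H2O2 at each strain's own inhibitory concentration. The H2O2 level was set beforehand by microplate tolerance testing. Challenged cells were regrown in MRS for 24 h (footnote: 18 h) before MIC testing by broth microdilution. Median of four repetitions.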

Bifidobacterium breve [7] = assay: Antimicrobial activity against Bifidobacterium breve R0070; type: functional; in short: as §2
Bifidobacterium breve [8] = assay: Antimicrobial activity against 90 mins oxgall-stressed Bifidobacterium breve R0070 after 18 hrs; type: functional; in short: as §1
Bifidobacterium breve [9] = assay: Antimicrobial activity against 60 min 1 M HCl-stressed Bifidobacterium breve ATCC 15700 after 18 hrs; type: functional
In short: (§4)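 Mid-log MRS culture pelleted and resuspended in MRS broth brought to pH 2.0 with 1 M HCl, held anaerobically at 37°C for 60 min, then subcultured in MRS (pH 6.5) for 24 h anaerobically before MIC testing by broth microdilution (as for unstressed cells). Table footnote gives 18 h anaerobic regrowth after the stress. MIC is the median of four repetitions.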

Bifidobacterium longum [10] = assay: Antimicrobial activity against 90 mins oxgall-stressed Bifidobacterium longum ATCC 15708 after 18 hrs; type: functional; in short: as §1
[11] = system: Bifidobacterium pseudolongum; assay: Antimicrobial activity against 90 mins oxgall-stressed Bifidobacterium pseudolongum ATCC 25562 after 18 hrs; type: functional; in short: as §1
Bifidobacterium breve [12] = assay: Antimicrobial activity against Bifidobacterium breve ATCC 15700; type: functional; in short: as §2
Bifidobacterium longum [13] = assay: Antimicrobial activity against 60 min 1 M HCl-stressed Bifidobacterium longum P/N 601377 after 18 hrs; type: functional; in short: as §4
Bifidobacterium bifidum [14] = assay: Antimicrobial activity against 90 mins hydrogen peroxide-stressed Bifidobacterium bifidum BB12 after 18 hrs; type: functional; in short: as §3
[15] = system: Bifidobacterium pseudolongum; assay: Antimicrobial activity against 60 min 1 M HCl-stressed Bifidobacterium pseudolongum ATCC 25562 after 18 hrs; type: functional; in short: as §4
Bifidobacterium animalis [16] = assay: Antimicrobial activity against 90 mins oxgall-stressed Bifidobacterium animalis ATCC 27536 after 18 hrs; type: functional; in short: as §1
[17] = system: Bifidobacterium thermophilum; assay: Antimicrobial activity against 60 min 1 M HCl-stressed Bifidobacterium thermophilum ATCC 25866 after 18 hrs; type: functional; in short: as §4
Bifidobacterium longum [18] = assay: Antimicrobial activity against Bifidobacterium longum P/N 601377; type: functional; in short: as §2
Bifidobacterium breve [19] = assay: Antimicrobial activity against 90 mins oxgall-stressed Bifidobacterium breve ATCC 15700 after 18 hrs; type: functional; in short: as §1
Bifidobacterium longum [20] = assay: Antimicrobial activity against 90 mins oxgall-stressed Bifidobacterium longum ATCC 15707 after 18 hrs; type: functional; in short: as §1
[21] = system: Bifidobacterium thermophilum; assay: Antimicrobial activity against 90 mins hydrogen peroxide-stressed Bifidobacterium thermophilum ATCC 25866 after 18 hrs; type: functional; in short: as §3
Bifidobacterium longum [22] = assay: Antimicrobial activity against 90 mins oxgall-stressed Bifidobacterium longum P/N 601377 after 18 hrs; type: functional; in short: as §1
Bifidobacterium longum [23] = assay: Antimicrobial activity against Bifidobacterium longum ATCC 15707; type: functional; in short: as §2
Bifidobacterium longum [24] = assay: Antimicrobial activity against Bifidobacterium longum ATCC 15708; type: functional; in short: as §2
Bifidobacterium animalis [25] = assay: Antimicrobial activity against 60 min 1 M HCl-stressed Bifidobacterium animalis ATCC 27536 after 18 hrs; type: functional; in short: as §4
Bifidobacterium longum [26] = assay: Antimicrobial activity against 90 mins hydrogen peroxide-stressed Bifidobacterium longum ATCC 15707 after 18 hrs; type: functional; in short: as §3
[27] = system: Bifidobacterium pseudolongum; assay: Antimicrobial activity against Bifidobacterium pseudolongum ATCC 25562; type: functional; in short: as §2
Bifidobacterium bifidum [28] = assay: Antimicrobial activity against Bifidobacterium bifidum ATCC 15696; type: functional; in short: as §2
Bifidobacterium bifidum [29] = assay: Antimicrobial activity against 60 min 1 M HCl-stressed Bifidobacterium bifidum R0071 after 18 hrs; type: functional; in short: as §4
[30] = Antimicrobial activity against Bifidobacterium infantis ATCC 15697; type: functional, Bifidobacterium longum subsp. infantis; conditions: Bifidobacterium longum; in short: as §2
Bifidobacterium animalis [31] = assay: Antimicrobial activity against 90 mins hydrogen peroxide-stressed Bifidobacterium animalis ATCC 27536 after 18 hrs; type: functional; in short: as §3
Bifidobacterium breve [32] = assay: Antimicrobial activity against 60 min 1 M HCl-stressed Bifidobacterium breve R0070 after 18 hrs; type: functional; in short: as §4
Bifidobacterium breve [33] = assay: Antimicrobial activity against 90 mins hydrogen peroxide-stressed Bifidobacterium breve R0070 after 18 hrs; type: functional; in short: as §3
[34] = Antimicrobial activity against 60 min 1 M HCl-stressed Bifidobacterium infantis ATCC 15697 after 18 hrs; type: functional, Bifidobacterium longum subsp. infantis; conditions: Bifidobacterium longum; in short: as §4
Bifidobacterium breve [35] = assay: Antimicrobial activity against 90 mins hydrogen peroxide-stressed Bifidobacterium breve ATCC 15700 after 18 hrs; type: functional; in short: as §3
Bifidobacterium longum [36] = assay: Antimicrobial activity against 60 min 1 M HCl-stressed Bifidobacterium longum R0175 after 18 hrs; type: functional; in short: as §4
[37] = system: Bifidobacterium thermophilum; assay: Antimicrobial activity against Bifidobacterium thermophilum ATCC 25866; type: functional; in short: as §2
Bifidobacterium longum [38] = assay: Antimicrobial activity against Bifidobacterium longum R0175; type: functional; in short: as §2
Bifidobacterium longum [39] = assay: Antimicrobial activity against 90 mins hydrogen peroxide-stressed Bifidobacterium longum ATCC 15708 after 18 hrs; type: functional; in short: as §3
Bifidobacterium bifidum [40] = assay: Antimicrobial activity against 60 min 1 M HCl-stressed Bifidobacterium bifidum BB12 after 18 hrs; type: functional; in short: as §4
Bifidobacterium longum [41] = assay: Antimicrobial activity against 60 min 1 M HCl-stressed Bifidobacterium longum ATCC 15707 after 18 hrs; type: functional; in short: as §4
Bifidobacterium bifidum [42] = assay: Antimicrobial activity against 90 mins oxgall-stressed Bifidobacterium bifidum BB12 after 18 hrs; type: functional; in short: as §1
Bifidobacterium longum [43] = assay: Antimicrobial activity against 90 mins hydrogen peroxide-stressed Bifidobacterium longum R0175 after 18 hrs; type: functional; in short: as §3
Bifidobacterium animalis [44] = assay: Antimicrobial activity against Bifidobacterium animalis ATCC 27536; type: functional; in short: as §2
Bifidobacterium bifidum [45] = assay: Antimicrobial activity against 90 mins oxgall-stressed Bifidobacterium bifidum ATCC 15696 after 18 hrs; type: functional; in short: as §1
Bifidobacterium bifidum [46] = assay: Antimicrobial activity against 90 mins hydrogen peroxide-stressed Bifidobacterium bifidum R0071 after 18 hrs; type: functional; in short: as §3
Bifidobacterium longum [47] = assay: Antimicrobial activity against 90 mins oxgall-stressed Bifidobacterium longum R0175 after 18 hrs; type: functional; in short: as §1

## NC[C@@H]1O[C@H](O[C@H]2[C@@H](O)[C@H](O[C@@H]3[C@@H](O)[C@H](N)C[C@H](N)[C@H]3O[C@H]3O[C@H](CO)[C@@H](O)[C@H](O)[C@H]3N)O[C@@H]2CO)[C@H](N)[C@@H](O)[C@@H]1O [PAROMOMYCIN]
Bifidobacterium bifidum [1]
  MIC: 125 µg/mL (≈ 203 µM)
[2]
  MIC: 250 µg/mL (≈ 406 µM)
Bifidobacterium bifidum [3]
  MIC: 250 µg/mL (≈ 406 µM)
Bifidobacterium bifidum [4]
  MIC: 250 µg/mL (≈ 406 µM)
[5]
  MIC: 500 µg/mL (≈ 812 µM)
Bifidobacterium longum [6]
  MIC: 125 µg/mL (≈ 203 µM)
Bifidobacterium breve [7]
  MIC: 250 µg/mL (≈ 406 µM)
Bifidobacterium breve [8]
  MIC: 125 µg/mL (≈ 203 µM)
Bifidobacterium breve [9]
  MIC: 125 µg/mL (≈ 203 µM)
Bifidobacterium longum [10]
  MIC: 500 µg/mL (≈ 812 µM)
[11]
  MIC: 500 µg/mL (≈ 812 µM)
Bifidobacterium breve [12]
  MIC: 250 µg/mL (≈ 406 µM)
Bifidobacterium longum [13]
  MIC: 250 µg/mL (≈ 406 µM)
Bifidobacterium bifidum [14]
  MIC: 500 µg/mL (≈ 812 µM)
[15]
  MIC: 250 µg/mL (≈ 406 µM)
Bifidobacterium animalis [16]
  MIC: 125 µg/mL (≈ 203 µM)
[17]
  MIC: 500 µg/mL (≈ 812 µM)
Bifidobacterium longum [18]
  MIC: 250 µg/mL (≈ 406 µM)
Bifidobacterium breve [19]
  MIC: 250 µg/mL (≈ 406 µM)
Bifidobacterium longum [20]
  MIC: 125 µg/mL (≈ 203 µM)
[21]
  MIC: 500 µg/mL (≈ 812 µM)
Bifidobacterium longum [22]
  MIC: 62.5 µg/mL (≈ 102 µM)
Bifidobacterium longum [23]
  MIC: 250 µg/mL (≈ 406 µM)
Bifidobacterium longum [24]
  MIC: 250 µg/mL (≈ 406 µM)
Bifidobacterium animalis [25]
  MIC: 500 µg/mL (≈ 812 µM)
Bifidobacterium longum [26]
  MIC: 500 µg/mL (≈ 812 µM)
[27]
  MIC: 250 µg/mL (≈ 406 µM)
Bifidobacterium bifidum [28]
  MIC: 250 µg/mL (≈ 406 µM)
Bifidobacterium bifidum [29]
  MIC: 250 µg/mL (≈ 406 µM)
[30]
  MIC: 250 µg/mL (≈ 406 µM)
Bifidobacterium animalis [31]
  MIC: 500 µg/mL (≈ 812 µM)
Bifidobacterium breve [32]
  MIC: 250 µg/mL (≈ 406 µM)
Bifidobacterium breve [33]
  MIC: 250 µg/mL (≈ 406 µM)
[34]
  MIC: 250 µg/mL (≈ 406 µM)
Bifidobacterium breve [35]
  MIC: 500 µg/mL (≈ 812 µM)
Bifidobacterium longum [36]
  MIC: 250 µg/mL (≈ 406 µM)
[37]
  MIC: 250 µg/mL (≈ 406 µM)
Bifidobacterium longum [38]
  MIC: 250 µg/mL (≈ 406 µM)
Bifidobacterium longum [39]
  MIC: 250 µg/mL (≈ 406 µM)
Bifidobacterium bifidum [40]
  MIC: 125 µg/mL (≈ 203 µM)
Bifidobacterium longum [41]
  MIC: 500 µg/mL (≈ 812 µM)
Bifidobacterium bifidum [42]
  MIC: 250 µg/mL (≈ 406 µM)
Bifidobacterium longum [43]
  MIC: 250 µg/mL (≈ 406 µM)
Bifidobacterium animalis [44]
  MIC: 250 µg/mL (≈ 406 µM)
Bifidobacterium bifidum [45]
  MIC: 500 µg/mL (≈ 812 µM)
Bifidobacterium bifidum [46]
  MIC: 125 µg/mL (≈ 203 µM)
Bifidobacterium longum [47]
  MIC: 125 µg/mL (≈ 203 µM)
